Laboratory results reported in ChEMBL document CHEMBL4014308, “Amphiphilic Tobramycin-Lysine Conjugates Sensitize Multidrug Resistant Gram-Negative Bacteria to Rifampicin and Minocycline” (J Med Chem, 2017).
The source made the active and inactive calls. The calls are words filed in the database; no cut-off is given here.

What was measured:
Format in all cases: functional
[1] = tested on: Acinetobacter baumannii; experiment: Potentiation of rifampicin-induced antibacterial activity against multidrug-resistant Acinetobacter baumannii AB027 at 4 ug/ml after 18 hrs by checkerboard assay
Procedure, shortened: (§1)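 Checkerboard in Mueller-Hinton broth: antibiotic serially diluted along one axis and adjuvant along the other (10 × 7 matrix). Inoculum from a 0.5 McFarland saline suspension diluted 1:50 in MHB; 18 h at 37 °C, then plate read. MIC is the lowest concentration with no growth. FIC of each agent is its concentration in a no-growth well divided by its MIC alone; FIC index is the sum of both. FIC index ≤0.5 counts as synergy.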

[2] = tested on: Pseudomonas aeruginosa; experiment: Potentiation of minocycline-induced antibacterial activity against multidrug/extremely drug-resistant/colistin-susceptible Pseudomonas aeruginosa isolate P259-96918 at 4 ug/ml after 18 hrs by checkerboard assay; procedure, shortened: as §1
[3] = tested on: Klebsiella pneumoniae; experiment: Synergistic antibacterial activity against multidrug-resistant Klebsiella pneumoniae 116381 after 18 hrs in presence of rifampicin by checkerboard assay; conditions: Klebsiella pneumoniae, 116381, 18 h
Procedure, shortened: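 Checkerboard in Mueller-Hinton broth: antibiotic serially diluted along one axis and adjuvant along the other (10 × 7 matrix). Inoculum was overnight culture set to 0.5 McFarland in saline, then diluted 1:50 in broth. Incubated 18 h at 37 °C. MIC was the lowest concentration with no growth. FIC index is the sum of both FICs (combination concentration ÷ MIC alone); ≤0.5 counted as synergy.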

[4] = tested on: Pseudomonas aeruginosa; experiment: Potentiation of minocycline-induced antibacterial activity against multidrug/extremely drug-resistant/colistin-resistant Pseudomonas aeruginosa isolate 101243 at 4 ug/ml after 18 hrs by checkerboard assay; procedure, shortened: as §1
[5] = tested on: Acinetobacter baumannii; experiment: Antibacterial activity against Acinetobacter baumannii isolate CAN-ICU 63169 after 18 hrs by microtiter dilution assay; conditions: isolate CAN-ICU 63169, 18 h
Procedure, shortened: (§2)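 Broth microdilution per CLSI. Overnight culture adjusted to 0.5 McFarland in saline, diluted 1:50 in Mueller-Hinton broth, and added to an equal volume of 2-fold serial compound dilutions in MHB. Incubated 18 h at 37 °C. MIC taken as the lowest concentration with no visible growth.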

[6] = tested on: Pseudomonas aeruginosa; experiment: Potentiation of minocycline-induced antibacterial activity against multidrug/extremely drug-resistant/colistin-resistant Pseudomonas aeruginosa isolate 101243 assessed as fold reduction in minocycline MIC at 4 ug/ml after 18 hrs by checkerboard assay relative to control
Procedure, shortened: (§3)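 Checkerboard in Mueller-Hinton broth, 10 × 7 matrix, with the adjuvant held at 4 µg/mL. Inoculum from a 0.5 McFarland suspension diluted 1:50; 18 h at 37 °C. Antibiotic MIC (lowest concentration with no growth) with adjuvant is compared with the antibiotic MIC alone, giving a fold reduction.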

[7] = tested on: Pseudomonas aeruginosa; experiment: Potentiation of rifampicin-induced antibacterial activity against multidrug/extremely drug-resistant/colistin-susceptible Pseudomonas aeruginosa isolate P262-101856 at 4 ug/ml after 18 hrs by checkerboard assay
Procedure, shortened: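 Checkerboard broth microdilution in MHB: antibiotic serially diluted along one axis, adjuvant along the other (10 × 7 matrix). Inoculum from 0.5 McFarland saline suspension diluted 1:50 in MHB; 18 h at 37 °C. MIC taken as lowest concentration with no growth. FIC per agent = combination MIC/MIC alone; FIC index = sum (≤0.5 synergy).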

[8] = tested on: Pseudomonas aeruginosa; experiment: Antibacterial activity against gentamicin/tobramycin-resistant Pseudomonas aeruginosa isolate CANWARD-2011 96846 after 18 hrs by microtiter dilution assay; conditions: isolate CANWARD-2011 96846, 18 h
Procedure, shortened: (§4)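 Broth microdilution following CLSI guidelines. An overnight culture was adjusted to 0.5 McFarland in saline, then diluted 1:50 in Mueller-Hinton broth. This inoculum was added in equal volume to 2-fold serial dilutions of agent in MHB and incubated 18 h at 37 °C. MIC was the lowest concentration with no visible growth.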

[9] = tested on: Escherichia coli; experiment: Antibacterial activity against amikacin-resistant Escherichia coli isolate CAN-ICU 63074 after 18 hrs by microtiter dilution assay; conditions: isolate CAN-ICU 63074, 18 h; procedure, shortened: as §4
[10] = tested on: Pseudomonas aeruginosa; experiment: Potentiation of rifampicin-induced antibacterial activity against multidrug/extremely drug-resistant/colistin-susceptible Pseudomonas aeruginosa isolate P262-101856 infected in Galleria mellonella assessed as host survival at 75 mg/kg after 24 hrs relative to control; conditions: isolate P262-101856, 24 h
Procedure, shortened: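 Galleria mellonella larvae (about 250 mg, used within 7 days; 15 per group) were injected with 10 µL of XDR P. aeruginosa P262 at 1.0×10^3 CFU/mL. At 2 h they received a single 10 µL injection: monotherapy at 75 mg/kg, or combinations at 12.5+12.5 to 75+75 mg/kg. PBS vehicle served as control. Survival was scored over 24 h at 37 °C.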

[11] = tested on: Enterococcus faecium; experiment: Antibacterial activity against Enterococcus faecium ATCC 27270 after 18 hrs by microtiter dilution assay; conditions: ATCC 27270, 18 h; procedure, shortened: as §2
[12] = tested on: Pseudomonas aeruginosa; experiment: Antibacterial activity against multidrug/extremely drug-resistant/colistin-resistant Pseudomonas aeruginosa isolate 91433 after 18 hrs by microtiter dilution assay; conditions: isolate 91433, 18 h; procedure, shortened: as §4
[13] = tested on: Pseudomonas aeruginosa; experiment: Potentiation of minocycline-induced bactericidal activity against Pseudomonas aeruginosa PAO1 at 0.125 times antibacterial MIC after 90 mins
Procedure, shortened: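 Combination time-kill in PAO1 (LB, 37 °C). Aliquots taken at 0–360 min, serially diluted in PBS, plated on LB agar, and CFU counted after 20 h at 37 °C.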

[14] = tested on: Pseudomonas aeruginosa; experiment: Potentiation of minocycline-induced antibacterial activity against multidrug/extremely drug-resistant/colistin-susceptible Pseudomonas aeruginosa isolate 101885 assessed as fold reduction in minocycline MIC at 4 ug/ml after 18 hrs by checkerboard assay relative to control; procedure, shortened: as §3
[15] = tested on: Pseudomonas aeruginosa; experiment: Synergistic antibacterial activity against Pseudomonas aeruginosa PAO1 after 18 hrs in presence of kanamycin A by checkerboard assay; conditions: PAO1, 18 h
Procedure, shortened: (§5)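 Checkerboard in MHB: antibiotic diluted along one axis and adjuvant along the other (10 × 7 matrix). Inoculum was a 1:50 dilution in MHB of a 0.5 McFarland saline suspension; incubated 18 h at 37 °C. Each FIC = concentration in the no-growth well divided by the MIC alone; FIC index = sum of both FICs. ≤0.5 synergy, 0.5–4 no interaction, ≥4 antagonism.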

[16] = tested on: Pseudomonas aeruginosa; experiment: Potentiation of minocycline-induced antibacterial activity against multidrug/extremely drug-resistant/colistin-susceptible Pseudomonas aeruginosa isolate P259-96918 assessed as fold reduction in minocycline MIC at 4 ug/ml after 18 hrs by checkerboard assay relative to control; procedure, shortened: as §3
[17] = tested on: Klebsiella pneumoniae; experiment: Antibacterial activity against Klebsiella pneumoniae ATCC 13883 after 18 hrs by microtiter dilution assay; conditions: ATCC 13883, 18 h; procedure, shortened: as §2
[18] = tested on: Pseudomonas aeruginosa; experiment: Synergistic antibacterial activity against Pseudomonas aeruginosa PAO1 after 18 hrs in presence of chloramphen by checkerboard assay; conditions: PAO1, 18 h; procedure, shortened: as §5

`Cl.Cl.Cl.Cl.Cl.Cl.Cl.NCCCC[C@H](N)C(=O)N(CCCCCCCCCCCCO[C@@H]1[C@@H](O[C@H]2O[C@H](CO)[C@@H](O)[C@H](N)[C@H]2O)[C@H](N)C[C@H](N)[C@H]1O[C@H]1O[C@H](CN)[C@@H](O)C[C@H]1N)Cc1c2ccccc2c(Cl)c2ccccc12` was tested, and the “fractional inhibitory concentration index (FICI)” value [1] was 0.079, the “fractional inhibitory concentration index (FICI)” value [2] was 0.047 and the MIC [3] was 4 µg/mL. The “fractional inhibitory concentration index (FICI)” value [4] was 0.281, the MIC [5] was 128 µg/mL and the “fold change (FC)” value [6] was 4. For the same molecule, the “fractional inhibitory concentration index (FICI)” value [7] was 0.141, the MIC [8] was 32 µg/mL and the MIC [9] was 16 µg/mL. The survival at 75 mg/kg [10] was 77%, the MIC [11] was 8 µg/mL and the MIC [12] was 8 µg/mL. For the same molecule, the Activity [13] was “Active”, the “fold change (FC)” value [14] was 16 and the MIC [15] was 0.5 µg/mL. For the same molecule, the “fold change (FC)” value [16] was 64, the MIC [17] was 128 µg/mL and the MIC [18] was 4 µg/mL.
